Efflux pump mplx = blocks antifungal efflux pumps in multiplex yeast assay | S. cerevisiae Candida pump triplex, Nile Red efflux | inhibition, % at 10 µM | 0.44% of 330,000 active;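 active = plate passing quality check with inhibition over a set limit, or well fluorescence over plate mean plus 4 SD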;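 also: Nile Red retained in pooled yeast measured as flow cytometry median fluorescence; 0% = buffer negative control and 100% = Enniatin B positive control; higher means more Nile Red kept so more efflux inhibition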
Cneo AK release = causes C. neoformans cell lysis; adenylate kinase release luminescence, 4 h; normalised: neutral wells 0, clomiphene wells 100; lysis activity, % at 15 µM; 0.2% of 360,000 active;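 active = mean lysis activity across replicates of at least 80%, whatever share of replicates individually reach that level; inactive = mean lysis activity below 80%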
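Material – log-phase Cryptococcus neoformans yeast cells · Input – 5 × 10^6 yeast cells/mL · Medium – fresh YPD growth medium · Doses – single compound concentration per well · Timing – static 4 h at 37 °C with compound, 1 h detection · Detection – adenylate kinase release luminescence · Read-out – signal increase indicating cell lysis · Control set – Clomiphene as positive lysis control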
Mot1-301 SUMO = inhibitors of SUMOylation pathway: yeast Mot1-301 growth rescue; S. cerevisiae Mot1-301 growth rescue, ATP luminescence, 38.5C; percent above DMSO median, 100 means doubled; growth rescue, % at 18.8 µM; 1% of 320,000 active; AID 2716;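 active = every valid replicate shows activation above 250% relative to neutral control wells; inactive = the rest, any valid replicate at or below 250%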;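 also: OY570 slx delta 5 strain wells were the positive control but not used for scaling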
Statin myotox sup = protects C2C12 myotubes from simvastatin toxicity; 0.78% of 330,000 active; rescue of ATP level, % at 7.49 µM; ATP luminescence, 48 h; scaled: DMSO 0, geranylgeraniol control 100;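 active = mean ATP rescue above about 67%, or every replicate alone reaching that limit, limit read from the data, passing the limit was not always enough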;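 also: myotubes were challenged with 10 µM simvastatin during compound exposure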
An asterisk follows results filed as active; ? = inconclusive; · = no result given; + = active, no number. An excerpt weighted towards active compounds, which were near 1.8% of everything screened.

SMILES	Efflux pump mplx	Cneo AK release	Mot1-301 SUMO	Statin myotox sup
COc1ccc(S(=O)(=O)Nc2ccc3c(c2)CC(=O)N([C@H](C)CO)C[C@H](C)[C@H](CN(C)Cc2ccc(Cl)c(Cl)c2)O3)cc1	·	-1	·	-9
CO[C@@H]1CN(C)C(=O)c2cc(NC(=O)C3CCOCC3)ccc2OC[C@H](C)NC[C@@H]1C	·	102*	·	-1
CC(C)CC#Cc1ccc2c(c1)O[C@H](CN(C)C(=O)C1CCC1)[C@@H](C)CN([C@@H](C)CO)S2(=O)=O	·	109*	·	-16
Cc1cc(C)nc(Nc2cccc(Cl)c2)n1	0	-2	0	-9
COc1cc2c(C(=O)NCc3ccc4c(c3)OCO4)cn(CC(C)C)c(=O)c2cc1OC	0	0	11	-13
C[C@@H]1CN([C@H](C)CO)C(=O)c2cc(NC(=O)Nc3cccc4ccccc34)ccc2O[C@@H](C)CCCCO[C@@H]1CN(C)C(=O)NC1CCCCC1	·	-2	·	74*
Oc1ccc(-c2nc3ccccn3c2NCc2ccco2)cc1	0	0	2	81*
CCOc1c2ccc(C(=O)NCc3ccc(C(F)(F)F)cc3C(F)(F)F)cc2nn1C	0	0	66	12
O=C(NCCCNCCCNC(=O)c1ccccn1)c1ccccn1	0	-1	-12	115*
COc1cccc(NC(=O)CCN2CCN(c3ccccc3F)CC2)c1	0	0	11	78*
Cc1ccc(S(=O)(=O)N(C)Cc2ccccc2)cc1C(=O)N1CCCCC1	0	1	336*	2
COCC#Cc1ccc2c(c1)O[C@@H](CN(C)C(=O)C1CCCCC1)[C@@H](C)CN([C@@H](C)CO)S2(=O)=O	·	-4	·	-9
C=CCN1C(=O)C2C(C(=O)NC)C3C=CC2(O3)C1C(=O)NCc1ccc(OC)cc1 (stereo not given)	0	3	-12	105*
c1ccc2c(CSc3ncnc4nc[nH]c34)cccc2c1	0	·	295*	·
Cc1ccc(S(=O)(=O)N(C)C[C@@H]2Oc3ccc(NS(=O)(=O)c4ccc(Cl)cc4)cc3CC(=O)N([C@@H](C)CO)C[C@@H]2C)cc1	·	100*	·	4
CN1CCN(S(=O)(=O)c2ccc(NC(=O)c3cccs3)cc2)CC1	0	2	129	-11
C[C@@H]1CN([C@@H](C)CO)C(=O)Cc2cc(NC(=O)Nc3cccc4ccccc34)ccc2O[C@@H]1CN(C)S(=O)(=O)c1ccc(Cl)cc1	·	-15	·	95*
O=C(c1cccc(Cl)c1)c1nn(-c2ccccc2)c(=O)cc1C(F)(F)F	0	1	-11	105*
COc1cccc(-c2n[nH]c(=S)n2Cc2ccco2)c1	0	3	-12	-1
Cc1ccc(CSc2nnc3nc(C)cc(C)n23)cc1	0	2	4	139*
c1ccc(-c2cc(N3CCCCCC3)n[nH]2)cc1	0	2	-5	93*
CC1CCCC(C)N1CC(O)COC1CCC(C(C)(C)C)CC1 (stereo not given)	0	-10	97	15
C[C@@H]1CN([C@@H](C)CO)C(=O)Cc2cc(NC(=O)c3ccncc3)ccc2O[C@H]1CN(C)Cc1ccncc1	·	100*	·	-2
COc1ccc(-n2c(SCC(=O)N3CCCC3)nc3ccccc3c2=O)cc1	0	·	9	·
CCCCN1C(N)=NC[C@@H]1c1ccccc1	0	0	52	0
SMILES	Efflux pump mplx	Cneo AK release	Mot1-301 SUMO	Statin myotox sup
CO[C@H]1CN(C)C(=O)c2ccc(NC(=O)C3CCC3)cc2OC[C@H](C)N(Cc2cccnc2)C[C@H]1C	·	-1	·	1
O=C(NNC(=O)c1ccccc1Cl)c1cc2cc(OC(F)(F)F)ccc2[nH]1	0	·	-14	-11
Cc1noc(C)c1S(=O)(=O)Nc1ccc2c(c1)CC(=O)N([C@H](C)CO)C[C@H](C)[C@@H](CN(C)S(=O)(=O)c1cn(C)cn1)O2	·	110*	·	-11
O=C(Cn1ccn(-c2ccc(F)c(Cl)c2)c(=O)c1=O)NCCc1ccccc1	0	·	-10	·
COc1ccccc1OCCN1CSC(=S)N(C)C1	0	·	+	·
COc1cccc(C(=O)Nc2nc(-c3ccc(S(=O)(=O)N4CCOCC4)cc3)cs2)c1	0	-2	255*	-19
CCn1c2ccccc2c2cc(N)ccc21	0	-3	3	108*
C[C@@H]1CN([C@H](C)CO)C(=O)c2cc(C#CCc3ccccc3)cnc2O[C@H]1CN(C)C(=O)C1CCC1	·	-2	·	-61
COc1ccc(S(=O)(=O)N(C)C[C@@H]2Oc3c(NC(=O)Nc4ccc(C(F)(F)F)cc4)cccc3C(=O)N([C@@H](C)CO)C[C@H]2C)cc1	·	-1	·	-26
CS(=O)(=O)c1nc(S(=O)(=O)c2ccc(Cl)cc2)c(NCc2ccccn2)s1	0	·	-20	·
CCOc1ccc(C(=O)Nc2nc(C)cc(C)n2)cc1[N+](=O)[O-]	0	0	-9	93*
Cc1ccc(NC(=S)N2CCCC(c3nc4ccccc4[nH]3)C2)cc1 (stereo not given)	0	·	523*	·
Cc1cc(C)c2c(=O)n(CC(=O)NCCCN3CCN(c4ccccc4F)CC3)sc2n1	0	·	42	·
Oc1c(Br)cc(Br)cc1CNc1ccccn1	0	-3	288*	16
O=C(N[C@H]1CC[C@H](CC(=O)N2CCc3ccccc3C2)O[C@@H]1CO)C1CCC1	·	1	·	0
CC(C)(C)n1nnnc1C(c1ccc(F)cc1)N(Cc1ccc(F)cc1)Cc1ccco1 (stereo not given)	0	-2	-1	·
C[C@@H]1CN([C@H](C)CO)C(=O)c2cc(NC(=O)Nc3cccc4ccccc34)ccc2O[C@@H](C)CCCCO[C@@H]1CN(C)Cc1ccc2c(c1)OCO2	·	84*	·	?
COc1cc(CNCCN2CCOCC2)ccc1OCc1ccc(Cl)cc1	0	-2	38	-18
O=S(=O)(c1ccc(N2CCCC2)nc1)N1CCOCC1	0	0	22	·
CCN(c1ccccc1)S(=O)(=O)c1cnc[nH]1	0	0	2	88*
O=C(Nc1cccc(NC(=O)c2ccccc2F)c1)c1ccccc1	0	1	11	107*
Cc1ccc(-c2nnc(SCC#CCOC(=O)c3ccco3)o2)cc1	0	-2	11	-1
CN(CC(=O)Nc1ccccc1Br)C(=O)CNC(=O)C1CCCCC1	0	-1	-2	5
COc1ccc(C(=O)c2nc3c(n2O)CCCCC3)cc1	0	1	18	0
CC(c1ccco1)N(C(=O)c1ccccc1NS(=O)(=O)c1cc([N+](=O)[O-])ccc1Cl)c1ccccn1 (stereo not given)	0	·	402*	·
SMILES	Efflux pump mplx	Cneo AK release	Mot1-301 SUMO	Statin myotox sup
N#Cc1cnn(Cc2ccccc2)c1N	0	-1	0	112*
COc1cccc(/C=C(/C(=O)OCC(=O)NC2CCCC(C)C2C)c2ccccc2)c1 (stereo not given)	0	·	-6	·
CN(Cc1ccon1)Cc1cn(C)nc1-c1ccc(Oc2ccccc2)cc1	0	-1	23	·
CCC(=O)NC(C)c1cc(Cl)c2ccccc2c1O (stereo not given)	0	1	5	12
C[C@@H](CN1CCC(Cc2ccccc2)CC1)[C@@H](O)c1ccc(O)cc1	0	1	332	4
COc1cccc(C2C(C(=O)c3ccco3)=C(O)C(=O)N2CCN(C)C)c1OC (stereo not given)	0	·	470*	·

Compound activity (PubChem BioAssay)
